Results as given in ChEMBL document CHEMBL1153804, “Optimization of a series of quinazolinone-derived antagonists of CXCR3” (Bioorg Med Chem Lett, 2009).
Changes are numbered by the printed parent chain. The source made the active and inactive calls. The calls are words filed in the database; no cut-off is given here.

Columns and labels:
[1] = biological target: T1, CXC chemokine receptor 3 (Macaca mulatta, UniProt B8PY99); assay: Displacement of [125I]-IP10 from rhesus monkey CXCR3 expressed in human PBMC after 2 hrs in RPMI buffer by scintillation counting
T1 sequence (B8PY99 whole entry): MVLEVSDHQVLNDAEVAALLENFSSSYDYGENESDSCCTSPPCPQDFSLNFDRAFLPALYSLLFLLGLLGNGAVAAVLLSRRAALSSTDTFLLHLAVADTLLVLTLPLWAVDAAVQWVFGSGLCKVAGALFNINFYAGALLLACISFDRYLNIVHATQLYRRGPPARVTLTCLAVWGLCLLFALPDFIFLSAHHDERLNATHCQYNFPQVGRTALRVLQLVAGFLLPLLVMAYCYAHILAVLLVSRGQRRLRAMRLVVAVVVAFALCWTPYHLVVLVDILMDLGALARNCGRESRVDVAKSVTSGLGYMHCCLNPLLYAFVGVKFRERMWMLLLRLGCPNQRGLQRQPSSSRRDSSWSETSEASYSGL
Method in brief: (§1)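 PBMC bearing CXCR3 were co-incubated with antagonist and recombinant human [125I]-IP10 for 2 h at room temperature in RPMI-1640 (no phenol red) with 0.5% BSA. Cells were harvested onto filter plates and bound radioactivity was counted by scintillation. IC50 values are means of three experiments.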

[2] = Mean residence time in dog at 1 mg/kg, iv; type: ADME, organism-based, Canis lupus familiaris; set-up: dose 1 mg/kg, route intravenous; conditions: in vivo
[3] = biological target: T2, C-X-C chemokine receptor type 3 (Homo sapiens, UniProt P49682); assay: Displacement of [125I]-ITAC from human CXCR3 expressed in human PBMC after 2 hrs in RPMI buffer by scintillation counting
T2 sequence (P49682 whole entry): T1 sequence (B8PY99 whole entry) with A83T, A259V

[4] = test system: Blood; assay: Drug level in bleomycin-induced mouse blood at 1 mg/mL, sc; type: ADME, tissue-based
[5] = Mean residence time in cynomolgus monkey at 1 mg/kg, iv; type: ADME, organism-based, Macaca fascicularis; set-up: dose 1 mg/kg, route intravenous; conditions: in vivo
[6] = Oral bioavailability in mouse at 2 mg/kg; type: ADME, organism-based; conditions: in vivo
[7] = Oral bioavailability in dog at 2.5 mg/kg; type: ADME, organism-based, Canis lupus familiaris; conditions: in vivo
[8] = Volume of distribution at steady state in cynomolgus monkey at 1 mg/kg, iv; type: ADME, organism-based, Macaca fascicularis; set-up: dose 1 mg/kg, route intravenous; conditions: in vivo, read-out: Vdss
[9] = Clearance in rat at 0.5 mg/kg, iv; type: ADME, organism-based; set-up: dose 0.5 mg/kg, route intravenous; conditions: in vivo
[10] = Mean residence time in rat at 0.5 mg/kg, iv; type: ADME, organism-based; set-up: dose 0.5 mg/kg, route intravenous; conditions: in vivo
[11] = biological target: Cytochrome P450 2D6 (Homo sapiens, UniProt P10635); assay: Inhibition of CYP2D6; type: ADME
Sequence of Cytochrome P450 2D6 (P10635 whole entry): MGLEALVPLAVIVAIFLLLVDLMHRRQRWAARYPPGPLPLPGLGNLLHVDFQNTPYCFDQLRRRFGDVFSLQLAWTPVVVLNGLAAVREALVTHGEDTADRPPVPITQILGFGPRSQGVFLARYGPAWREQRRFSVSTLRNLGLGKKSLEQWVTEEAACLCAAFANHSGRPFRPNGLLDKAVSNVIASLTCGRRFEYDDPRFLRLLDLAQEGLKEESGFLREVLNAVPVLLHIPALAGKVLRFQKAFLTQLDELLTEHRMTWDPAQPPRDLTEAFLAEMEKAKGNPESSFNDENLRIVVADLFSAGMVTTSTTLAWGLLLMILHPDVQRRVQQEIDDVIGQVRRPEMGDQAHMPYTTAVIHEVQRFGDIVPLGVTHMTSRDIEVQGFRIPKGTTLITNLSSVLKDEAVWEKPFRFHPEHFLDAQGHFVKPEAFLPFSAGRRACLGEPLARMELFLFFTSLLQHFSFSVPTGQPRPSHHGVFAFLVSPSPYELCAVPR

[12] = biological target: T3, C-X-C chemokine receptor type 3 (Rattus norvegicus, UniProt Q9JII9); assay: Displacement of [125I]-IP10 from rat CXCR3 expressed in human PBMC after 2 hrs in RPMI buffer by scintillation counting; method in brief: as §1
T3 sequence (Q9JII9 whole entry): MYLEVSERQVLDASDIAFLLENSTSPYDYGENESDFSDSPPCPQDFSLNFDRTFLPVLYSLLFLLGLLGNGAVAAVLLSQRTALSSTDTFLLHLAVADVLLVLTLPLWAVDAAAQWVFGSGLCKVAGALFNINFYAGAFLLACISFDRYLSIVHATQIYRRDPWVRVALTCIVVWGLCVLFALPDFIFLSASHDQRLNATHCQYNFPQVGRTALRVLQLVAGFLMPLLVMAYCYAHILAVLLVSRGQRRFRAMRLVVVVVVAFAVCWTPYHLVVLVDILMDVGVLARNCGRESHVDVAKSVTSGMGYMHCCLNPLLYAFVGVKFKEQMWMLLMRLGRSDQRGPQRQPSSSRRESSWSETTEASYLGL

[13] = biological target: Cytochrome P450 2C9 (Homo sapiens, UniProt P11712); assay: Inhibition of CYP2C9; type: ADME
Sequence of Cytochrome P450 2C9 (P11712 whole entry): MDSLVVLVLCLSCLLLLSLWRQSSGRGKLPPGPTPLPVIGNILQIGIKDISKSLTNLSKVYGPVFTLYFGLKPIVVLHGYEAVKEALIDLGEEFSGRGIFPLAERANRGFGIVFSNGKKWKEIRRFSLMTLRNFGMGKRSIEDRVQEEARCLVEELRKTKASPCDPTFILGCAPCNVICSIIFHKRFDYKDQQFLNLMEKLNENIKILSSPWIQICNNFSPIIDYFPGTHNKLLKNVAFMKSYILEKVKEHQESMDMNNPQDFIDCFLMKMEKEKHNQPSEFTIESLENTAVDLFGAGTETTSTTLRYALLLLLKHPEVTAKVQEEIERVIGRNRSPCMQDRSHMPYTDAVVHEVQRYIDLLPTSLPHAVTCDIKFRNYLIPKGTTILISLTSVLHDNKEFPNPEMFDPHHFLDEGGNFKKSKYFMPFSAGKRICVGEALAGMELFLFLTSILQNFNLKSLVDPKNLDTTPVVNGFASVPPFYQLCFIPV

[14] = test system: Blood; assay: Drug level in bleomycin-induced mouse blood at 10 mg/mL, sc; type: ADME, tissue-based
[15] = biological target: Cytochrome P450 3A4 (Homo sapiens, UniProt P08684); assay: Inhibition of CYP3A4; type: ADME
Sequence of Cytochrome P450 3A4 (P08684 whole entry): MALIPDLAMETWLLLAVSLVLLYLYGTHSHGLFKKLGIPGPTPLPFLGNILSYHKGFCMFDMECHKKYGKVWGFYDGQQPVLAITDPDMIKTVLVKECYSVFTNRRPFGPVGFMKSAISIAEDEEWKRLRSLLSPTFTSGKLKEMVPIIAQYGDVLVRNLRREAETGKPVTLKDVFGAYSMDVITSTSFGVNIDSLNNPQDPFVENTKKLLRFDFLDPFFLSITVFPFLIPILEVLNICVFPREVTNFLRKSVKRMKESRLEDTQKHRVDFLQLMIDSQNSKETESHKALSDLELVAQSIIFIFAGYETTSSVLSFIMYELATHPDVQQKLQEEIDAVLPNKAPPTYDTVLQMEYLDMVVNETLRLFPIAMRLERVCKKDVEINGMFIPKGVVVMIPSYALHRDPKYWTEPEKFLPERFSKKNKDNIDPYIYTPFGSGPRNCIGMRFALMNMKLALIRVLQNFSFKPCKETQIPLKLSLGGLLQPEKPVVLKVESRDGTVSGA

[16] = test system: Blood; assay: Drug level in bleomycin-induced mouse blood at 0.3 mg/mL, sc; type: ADME, tissue-based
[17] = Oral bioavailability in cynomolgus monkey at 5 mg/kg; type: ADME, organism-based, Macaca fascicularis; conditions: in vivo
[18] = biological target: T4, Cytochrome P450 1A2 (Homo sapiens, UniProt P05177); assay: Inhibition of CYP1A2; type: ADME
T4 sequence (P05177 whole entry): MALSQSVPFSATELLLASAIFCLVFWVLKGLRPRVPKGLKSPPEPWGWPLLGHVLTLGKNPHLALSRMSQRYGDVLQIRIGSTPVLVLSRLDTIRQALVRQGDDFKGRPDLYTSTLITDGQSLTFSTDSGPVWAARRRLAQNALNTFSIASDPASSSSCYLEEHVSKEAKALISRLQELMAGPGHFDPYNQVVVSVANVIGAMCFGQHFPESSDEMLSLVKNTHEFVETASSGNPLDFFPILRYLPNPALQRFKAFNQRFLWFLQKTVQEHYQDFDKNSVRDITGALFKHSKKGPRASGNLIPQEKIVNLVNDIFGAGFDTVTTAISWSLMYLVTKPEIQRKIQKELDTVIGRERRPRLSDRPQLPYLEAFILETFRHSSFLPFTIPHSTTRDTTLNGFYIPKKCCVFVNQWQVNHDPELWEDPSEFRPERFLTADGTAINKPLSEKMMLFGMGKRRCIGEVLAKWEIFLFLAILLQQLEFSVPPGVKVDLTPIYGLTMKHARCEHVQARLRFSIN

[19] = Volume of distribution at steady state in rat at 0.5 mg/kg, iv; type: ADME, organism-based; set-up: dose 0.5 mg/kg, route intravenous; conditions: in vivo, read-out: Vdss
[20] = Volume of distribution at steady state in mouse at 0.5 mg/kg, iv; type: ADME, organism-based; set-up: dose 0.5 mg/kg, route intravenous; conditions: in vivo, read-out: Vdss
[21] = Clearance in cynomolgus monkey at 1 mg/kg, iv; type: ADME, organism-based, Macaca fascicularis; set-up: dose 1 mg/kg, route intravenous; conditions: in vivo
[22] = test system: Mus musculus; assay: Effect on bleomycin-induced cellular recruitment in sc dosed mouse assessed as inhibition of cellular infiltration measured 6 days after bleomycin challenge; type: functional, organism-based
[23] = Clearance in mouse at 0.5 mg/kg, iv; type: ADME, organism-based; set-up: dose 0.5 mg/kg, route intravenous; conditions: in vivo
[24] = Oral bioavailability in rat at 2 mg/kg; type: ADME, organism-based; conditions: in vivo
[25] = Mean residence time in mouse at 0.5 mg/kg, iv; type: ADME, organism-based; set-up: dose 0.5 mg/kg, route intravenous; conditions: in vivo
[26] = biological target: T2, C-X-C chemokine receptor type 3; assay: Displacement of [125I]-1P10 from human CXCR3 expressed in PBMC after 2 hrs in RPMI buffer by scintillation counting

CCS(=O)(=O)CCN(C(=O)Cc1ccc(F)c(C(F)(F)F)c1)[C@H](C)c1nc2ncccc2c(=O)n1-c1ccc(OCC(F)(F)F)cc1
IC50 [1]: 2 nM | MRT [2]: 2.5 h | IC50 [3]: 1 nM | Drug uptake [4]: 11 ng/mL | MRT [5]: 1.6 h | bioavailability [6]: 84% | bioavailability [7]: 25% | Vd [8]: 1.4 L/kg | clearance [9]: 65 mL/min/kg | MRT [10]: 0.65 h | Activity [11]: Active | IC50 [12]: 4 nM | Activity [13]: Active | Drug uptake [14]: 35 ng/mL | Activity [15]: Active | Drug uptake [16]: 6 ng/mL | bioavailability [17]: 14% | Activity [18]: Active | Vd [19]: 2.5 L/kg | Vd [20]: 0.8 L/kg | clearance [21]: 14.5 mL/min/kg | Activity [22]: Active | clearance [23]: 13 mL/min/kg | bioavailability [24]: 26% | MRT [25]: 1.1 h | IC50 [26]: 1 nM
